What is called MIC is the lowest concentration that inhibits growth of the organism.

In brackets after ≈: the same amount, converted by molar mass.

For three compounds, MIC results are on record in paper PMC7932028 (European journal of medicinal chemistry, 2020).

The test system of this assay is S. aureus strain 29213. The assay is described as follows: Whole cell growth inhibition. The assay is classed as cell-based. The following applies: Staphylococcus aureus, 29213, 18 h, read-out: MIC (whole cell growth inhibition). The method in brief:
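Racemic test compounds were assayed against CLSI-standardized S. aureus cultures. Growth was scored by turbidity at 600 nm and by visual inspection. The MIC was taken as the lowest concentration with no growth after 18 h incubation. There were n = 2 independent assays, each with duplicate technical replicates, and values are given with SEM.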
Turning to `CCCC1c2cc(C)c(C)cc2C=NN1C(=O)/C=C/c1cc(Cc2cnc(N)nc2N)cc(OC)c1OC` (racemic) [13b, (±)-(E)-3-(5-((2,4-Diaminopyrimidin-5-yl)methyl)-2,3-dimethoxyphenyl)-1-(6,7-dimethyl-1-propylphthalazin-2(1H)-yl) prop-2-en-1-one], the MIC was in the range of 0.5 to 1 µg/mL (≈ 0.972 to 1.94 µM).

Turning to `CCCC1c2ccccc2C=NN1C(=O)/C=C/c1cc(Cc2cnc(N)nc2N)cc(OC)c1OC` (stereo not drawn) [11a], the MIC fell in the range of 0.0625 to 0.25 µg/mL (≈ 0.128 to 0.514 µM).

On to `COc1cc(Cc2cnc(N)nc2N)cc(/C=C/C(=O)N2N=Cc3ccccc3C2c2ccc(C)cc2)c1OC` (stereo not drawn) [11j], for which the minimum inhibitory concentration (MIC) fell in the range of 0.046 to 0.187 µg/mL (≈ 0.086 to 0.35 µM).
